Bioassay records from PubChem.
Sampled rows, rich in hits. Any-hit rate of the full collection: about 2.5%.
Rce1 inhib – inhibitors of yeast Ras-converting enzyme | calls only | yeast membranes, quenched prenylated peptide cleavage fluorescence | 290,000 compounds, 0.27% hits | AID 2563;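 active = fall in fluorescence gain of 50% or more versus controls, with final raw signal at or below 3038400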;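 note: plate controls were neutral control wells for no effect and wells lacking membranes for full effect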
Target sequence (Q03530 whole entry, looked up): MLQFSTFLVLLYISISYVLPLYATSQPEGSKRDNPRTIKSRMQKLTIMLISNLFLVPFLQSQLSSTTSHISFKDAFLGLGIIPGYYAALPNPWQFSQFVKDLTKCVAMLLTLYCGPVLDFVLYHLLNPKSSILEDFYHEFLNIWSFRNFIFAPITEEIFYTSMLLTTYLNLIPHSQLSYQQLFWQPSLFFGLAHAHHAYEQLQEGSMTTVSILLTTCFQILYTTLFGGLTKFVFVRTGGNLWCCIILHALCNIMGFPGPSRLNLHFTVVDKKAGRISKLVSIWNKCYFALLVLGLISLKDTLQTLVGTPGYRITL
T cell HTS – T cell immune modulation candidate; 2C CD8+ T cell-vesicle binding, flow cytometry; hits give low values; response (vesicle binding), % at 7 µM; 330,000 compounds, 0.068% hits;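 active = response, share of CD8 T cells binding vesicles, and their 90th percentile fluorescence all below set limits, cut at about 80% in these data, passing the limit was not always enough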;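 note: values below 100% mean blocked vesicle binding to the CD8+ T cells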
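Assay system: 2C TCR transgenic mouse naive CD8+ T cells, MACS-purified | Read-out: CD8+ gate FL2 mean fluorescence as % of same-row positive control | Signal: High-throughput flow cytometry with anti-B7-1 and anti-CD8 staining | Timing: Binding step 1.5 h, 37 °C, antibody labelling 20 min, ice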
MEKK2 WT-MEK5 – raises or lowers MEK5 binding to wildtype human MEKK2 PB1 domain. bead flow cytometry, Alexa488-MEK5 binding to MEKK2 WT; actives lie on both sides. binding response (% of control), % at 10 µM. 290,000 compounds, 1.1% hits; in the data active = binding response below about 67% or above about 130%
MEKK2 mut-MEK5 – signal of MEK5 binding to mutant human MEKK2 PB1 domain; percent response, % at 10 µM; 290,000 compounds, 0.35% hits; bead flow cytometry, Alexa488-MEK5 binding to MEKK2 mutant; in the data active = percent response above about 24%, passing the limit was not always enough
MEKK3 PB1 HTS – modulators (inhibitors or enhancers) of MEK5 binding to human MEKK3 PB1 domain. Q99759. AID 1529. binding response (% of control), % at 10 µM. 290,000 compounds, 1.4% hits. bead-based flow cytometry, Alexa488-MEK5 binding to MEKK3; actives lie on both sides; 0 = blocked by unlabeled MEK5, 100 = vehicle;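 active = binding response more than 3 SD above or below the average of its plate-row segment, actives on both sides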;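 note: Alexa488 bead fluorescence after subtracting the streptavidin-only scavenger bead signal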
UCH37 inh – inhibitors of human deubiquitinating enzyme UCH37; 330,000 compounds, 0.33% hits; purified proteasome/UCH37, Ub-AMC cleavage fluorescence; inhibition, % (test concentration not listed); Q9Y5K5;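 active = mean inhibition over replicate wells above about 20%, limit read from the data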;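 note: 0% = compound-free wells with enzyme and 100% = wells lacking proteasome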
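Signal – fluorescence, ex 355 nm, em 460 nm · System – Proteasome-bound UCH37 · Input – 0.15 nM proteasome as dispensed · Timing – 30 min preincubation with enzyme, 25 min cleavage at room temperature · Read-out basis – percent inhibition of cleavage signal versus uninhibited and no-proteasome wells · Medium – Tris-HCl pH 7.4 with ATP-MgCl2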
The depositor's hits bear a star; i = inactive; . = not tested or not shown; + = active, no number; [ ] = another dose, or the depositor's remark.

SMILES	Rce1 inhib	T cell HTS	MEKK2 WT-MEK5	MEKK2 mut-MEK5	MEKK3 PB1 HTS	UCH37 inh
Cc1nnc(SCC(=O)NN=Cc2cn(-c3ccccc3)nc2-c2ccc(F)cc2)n1-c1ccccc1	.	.	.	.	.	1
CCOC(=O)C1CCN(C(=O)Cc2ccc(C)cc2)CC1	i	197	107	1	104	-1
COc1ccccc1C1CC(c2ccco2)=NN1S(C)(=O)=O (stereo not drawn)	i	206	29*	17	97	1
COc1cc(C=NNC(=O)C2COc3ccccc3O2)cc(OC)c1O (stereo not drawn)	.	.	.	.	.	-9
O=C(OCc1c(F)cccc1Cl)c1cnc(Cl)c(Cl)c1	i	160	99	-1	100	0
CC1(C(=O)NN=Cc2c(F)c(F)c(F)c(F)c2F)CC1(Cl)Cl (stereo not drawn)	.	.	.	.	.	2
CN1CCN(c2ccc(NC(=O)c3ccc(Oc4ccccc4)cc3)cc2)CC1	i	302	124	27*	100	6
Cc1cccc(OCCN2C(=O)C(=O)c3cc(C)ccc32)c1	+	359	99	2	99	5
CC1=C(N2CCCCC2)CCC1=O	i	244	103	5	102	33*
N=c1oc2cc(O)ccc2cc1C(=O)Nc1ccccn1	.	728	96	0	98	.
Cc1ccc(NC2=C(N3CCCCC3)C(=O)c3ccccc3C2=O)cc1	i	348	96	-1	95	23*
Cc1ccc(N(CC(=O)N2CCCCCC2)S(C)(=O)=O)cc1Cl	i	334	101	4	101	4
CC(CS(=O)(=O)c1ccc(Cl)cc1)=NNC(N)=S	.	.	.	.	.	0
OC(c1cc(-c2ccc(Cl)cc2)nc2ccccc12)C1CCCCN1 (stereo not drawn)	i	76	155*	59*	115	.
CN(C)CCCN(C(=O)c1cc(-c2cccs2)nc2ccccc12)c1nc2ccc(F)cc2s1	+	368	203*	54*	109	-4
COc1cc(C=NNC(=O)c2ccc(Cn3nc([N+](=O)[O-])c(Cl)c3C)o2)ccc1O	.	.	.	.	.	8
OC(Cc1ccncc1)(c1ccccc1)c1ccccc1	i	206	.	.	.	25*
CN1c2ccsc2C(O)=C(C(=S)Nc2ccccc2)S1(=O)=O	i	242	102	3	102	21*
Cc1cc(NN=Cc2ccccc2)nc(N2CCOCC2)n1	.	.	.	.	.	6
COc1ccc(C=NNC(=O)CCSc2nc3ccccc3s2)cc1OC	.	.	.	.	.	2
CN(C)CCCN(C(=O)c1ccc(S(=O)(=O)N2CCc3ccccc3C2)cc1)c1nc2ccc(F)cc2s1	i	446	252*	71*	116	.
O=C(NNC1CC(=O)N(c2ccc(Cl)cc2)C1=O)c1ccccn1 (stereo not drawn)	i	329	96	-56	93	26*
CNC(=O)C(=O)NCC1OCCN1S(=O)(=O)c1ccc2c(c1)OCCO2 (stereo not drawn)	.	220	.	.	.	4
O=C(C1=C[C@@H](c2ccc(C(F)(F)F)cc2)C[C@@H](OCCCCO)O1)N1CCOCC1	i	180	102	3	103	4
COc1cccc2[nH]c3c(N4CCN(Cc5ccc6c(c5)OCO6)CC4)ncnc3c12	+	262	.	.	.	.
SMILES	Rce1 inhib	T cell HTS	MEKK2 WT-MEK5	MEKK2 mut-MEK5	MEKK3 PB1 HTS	UCH37 inh
CCOc1cc(C=NNC(=O)CN2CCCCC2)ccc1OCc1ccc(Cl)cc1	.	.	.	.	.	4
Clc1ccc(-n2cnnn2)cc1	i	389	102	5	104	3
C(=N\NC1=Nc2cccc3cccc1c23)/c1ccccn1	i	.	8.0*	1	95	.
Nc1nnnn1/N=C/c1ccccc1OCc1ccc(Cl)cc1Cl	+	448	94	0	97	.
Cc1cc([N+](=O)[O-])nn1CC(=O)NN=Cc1ccc(O)cc1O	.	.	.	.	.	9
Cn1c(SCc2ccc(C#N)cc2)nnc1-c1ccncc1	i	184	105	4	104	2
